The results in this text go back to ChEMBL document CHEMBL1155932, “False positives in a reporter gene assay: identification and synthesis of substituted N-pyridin-2-ylbenzamides as competitive inhibitors of firefly luciferase” (J Med Chem, 2008).

In general, IC50 refers to the midpoint of a concentration-inhibition curve. What is called inhibition is the percentage by which the read-out fell short of the control. High values mean a strong effect, low ones a weak effect. One may read the Km as the concentration of substrate that gives half-maximal velocity.

The labels stand for the following.
T1: Luciferin 4-monooxygenase (Luciola lateralis, UniProt Q01158)
T1 sequence (Q01158 whole entry): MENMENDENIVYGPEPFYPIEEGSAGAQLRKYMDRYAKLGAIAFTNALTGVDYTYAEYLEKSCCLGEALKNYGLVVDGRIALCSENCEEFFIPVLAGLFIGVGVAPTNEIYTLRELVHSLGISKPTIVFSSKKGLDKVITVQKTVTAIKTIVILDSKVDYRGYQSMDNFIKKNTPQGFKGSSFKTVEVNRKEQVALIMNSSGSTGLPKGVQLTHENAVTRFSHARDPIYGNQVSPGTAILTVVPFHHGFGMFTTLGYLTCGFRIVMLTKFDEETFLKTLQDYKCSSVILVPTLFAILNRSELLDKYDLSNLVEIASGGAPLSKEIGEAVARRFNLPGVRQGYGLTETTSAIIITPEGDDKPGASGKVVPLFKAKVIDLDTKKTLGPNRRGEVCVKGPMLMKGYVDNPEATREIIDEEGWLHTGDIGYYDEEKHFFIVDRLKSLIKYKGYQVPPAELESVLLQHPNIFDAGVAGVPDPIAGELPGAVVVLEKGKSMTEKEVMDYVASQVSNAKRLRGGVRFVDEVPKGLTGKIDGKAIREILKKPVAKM

T2: Luciferin 4-monooxygenase (Luciola lateralis) (UniProt Q01158)
T2 sequence (whole entry): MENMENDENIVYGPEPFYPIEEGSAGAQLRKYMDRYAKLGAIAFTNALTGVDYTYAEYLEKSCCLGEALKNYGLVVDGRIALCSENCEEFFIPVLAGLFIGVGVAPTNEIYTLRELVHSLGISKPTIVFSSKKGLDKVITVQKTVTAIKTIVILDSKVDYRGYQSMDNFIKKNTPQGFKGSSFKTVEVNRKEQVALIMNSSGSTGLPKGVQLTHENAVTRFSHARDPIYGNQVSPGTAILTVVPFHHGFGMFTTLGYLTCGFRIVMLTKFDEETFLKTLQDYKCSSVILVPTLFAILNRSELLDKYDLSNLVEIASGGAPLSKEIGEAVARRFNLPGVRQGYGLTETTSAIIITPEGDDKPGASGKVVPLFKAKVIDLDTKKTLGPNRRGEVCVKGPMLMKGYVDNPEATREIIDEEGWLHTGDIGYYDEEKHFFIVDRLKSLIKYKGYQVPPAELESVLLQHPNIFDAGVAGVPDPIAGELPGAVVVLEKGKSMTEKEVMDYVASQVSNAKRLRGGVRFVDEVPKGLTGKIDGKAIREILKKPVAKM

B1: Luciferin 4-monooxygenase (Luciola lateralis), Q01158 (protein)
chain: MENMENDENIVYGPEPFYPIEEGSAGAQLRKYMDRYAKLGAIAFTNALTGVDYTYAEYLEKSCCLGEALKNYGLVVDGRIALCSENCEEFFIPVLAGLFIGVGVAPTNEIYTLRELVHSLGISKPTIVFSSKKGLDKVITVQKTVTAIKTIVILDSKVDYRGYQSMDNFIKKNTPQGFKGSSFKTVEVNRKEQVALIMNSSGSTGLPKGVQLTHENAVTRFSHARDPIYGNQVSPGTAILTVVPFHHGFGMFTTLGYLTCGFRIVMLTKFDEETFLKTLQDYKCSSVILVPTLFAILNRSELLDKYDLSNLVEIASGGAPLSKEIGEAVARRFNLPGVRQGYGLTETTSAIIITPEGDDKPGASGKVVPLFKAKVIDLDTKKTLGPNRRGEVCVKGPMLMKGYVDNPEATREIIDEEGWLHTGDIGYYDEEKHFFIVDRLKSLIKYKGYQVPPAELESVLLQHPNIFDAGVAGVPDPIAGELPGAVVVLEKGKSMTEKEVMDYVASQVSNAKRLRGGVRFVDEVPKGLTGKIDGKAIREILKKPVAKM

The first data set addresses T1, Luciferin 4-monooxygenase. In words: Inhibition of firefly luciferase activity. The arrangement: species or system Aquatica lateralis.
Details: not given
An outline of the steps:
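Firefly luciferase (32 pM) in glycine-Tris buffer with EDTA and MgSO4, pH 7.8; substrates 50 µM D-luciferin and 90 µM ATP in glycine-Tris/MgSO4/EDTA/0.1% BSA/azide buffer, pH 7.8. Inhibitor tested at 11 concentrations; 30 min dark incubation, room temperature; luminescence counted. Nonspecific activity defined with 100 µM reference inhibitor. IC50 ± SEM from three experiments in duplicate.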
The molecule `O=C(Nc1ccc(-c2ccccc2)cn1)c1ccccc1` displayed an IC50 of 69 nM.

`O=C(Nc1ccc2ccccc2n1)c1ccccc1`: the IC50 was found to be 1700 nM.

In turn, `O=C(Nc1ccc(-c2ccccc2)cn1)C1CCCCC1` gave a 50% inhibitory concentration (IC50) of 2400 nM.

`COc1ccc(-c2ccc(NC(=O)c3ccccc3)nc2)cc1` yielded an IC50 of 310 nM.

In the case of `Nc1ccc(C(=O)Nc2ccc(-c3ccccc3)cn2)cc1`, the IC50 came out at 1200 nM.

`O=C(Nc1ccc(-c2ccccc2)cn1)c1cccc(Cl)c1`: the IC50 was 160 nM.

`Cc1ccc(NC(=O)c2ccccc2)nc1` had an IC50 of 6400 nM.

Consider `O=C(Nc1ccc(-c2ccc(Cl)cc2)cn1)c1ccccc1`, for which 560 nM corresponded to half-maximal inhibition (IC50).

For `COc1ccc(C(=O)Nc2ccc(C)cn2)c(OC)c1`, half-maximal inhibition (IC50) required 610 nM.

The target in the next data set is T2, Luciferin 4-monooxygenase (Luciola lateralis). In words: Inhibition of firefly luciferase activity at 10 uM. Particulars: Aquatica lateralis. An outline of the steps:
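Single 10 µM inhibitor concentration against 32 pM firefly luciferase with 50 µM D-luciferin and 90 µM ATP, pH 7.8 glycine-Tris buffers containing MgSO4 and EDTA. 30 min incubation in the dark at room temperature, then luminescence read. Percent inhibition from n = 2 experiments in duplicate.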
In turn, `Cc1ccc(C(=O)Nc2ccc(-c3ccccc3)cn2)cc1` yielded an inhibition of 18%.

Consider `O=C(Nc1ccc(-c2ccccc2)cn1)c1ccc(Cl)cc1`, for which the inhibition was 0%.

The molecule `O=C(Nc1ccc(-c2ccccc2)cn1)c1ccc(Cl)c(Cl)c1` showed an inhibition of 13%.

As for `CN(C)c1ccc(-c2ccc(NC(=O)c3ccccc3)nc2)cc1`, the inhibition amounted to 14%.

Take `O=C(Nc1cccc(-c2ccccc2)n1)c1ccccc1`: the inhibition was 30%.

`O=C(Nc1ccccn1)c1ccccc1`: the inhibition worked out at 27%.

For `O=C(Nc1ccc(-c2ccc(C(F)(F)F)cc2)cn1)c1ccccc1`, the inhibition is 39%.

`CC(C)Oc1ccc(-c2ccc(NC(=O)c3ccccc3)nc2)cc1` came in with an inhibition of 38%.

Take `O=C(Nc1ccccc1)Nc1ccc(-c2ccccc2)cn1`: the inhibition amounted to 20%.

The molecule `CCCC(=O)Nc1ccc(-c2ccccc2)cn1` registered an inhibition of 22%.

`COc1ccc(C(=O)Nc2ccc(-c3ccccc3)cn2)c(OC)c1` came in with an inhibition of 26%.

Take `O=C(Nc1ccc(-c2cccc(Cl)c2)cn1)c1ccccc1`: the inhibition is 38%.

On to `CC(C)Oc1ccc(C(=O)Nc2ccc(-c3ccccc3)cn2)cc1`, for which the inhibition is 12%.

`O=C(Nc1ccc(-c2ccccc2)cn1)Oc1ccccc1` registered an inhibition of 0%.

As for `CC(C)(C)c1ccc(-c2ccc(NC(=O)c3ccccc3)nc2)cc1`, the inhibition came to 49%.

`O=C(Nc1ccc(-c2ccc(Cl)c(Cl)c2)cn1)c1ccccc1` showed an inhibition of 4%.

Turning to `c1ccc(CNc2ccc(-c3ccccc3)cn2)cc1`, the inhibition turned out to be 20%.

Regarding `Cc1ccc(-c2ccc(NC(=O)c3ccccc3)nc2)cc1`, the inhibition worked out at 51%.

Take `COc1ccc(C(=O)Nc2ccc(-c3ccccc3)cn2)cc1`: the inhibition is 28%.

Take `CN(C)c1ccc(C(=O)Nc2ccc(-c3ccccc3)cn2)cc1`: the inhibition was found to be 35%.

Substrate in another data set: O=C(Nc1ccc2ccccc2n1)c1ccccc1
Particulars: Aquatica lateralis; 0.1 uM.
As to B1, the Km worked out at 16 µM and the Vmax stood at 96%.

Substrate in another data set: O=C(Nc1ccc2ccccc2n1)c1ccccc1
The settings on record: Aquatica lateralis; 1 uM.
In the case of B1, the Km amounted to 53 µM and the Vmax came out at 95%.

Substrate in a further data set: O=C(Nc1ccc2ccccc2n1)c1ccccc1
The settings on record: Aquatica lateralis; 1 uM. The source holds these as a separate data set.
On to B1, for which the Michaelis-Menten constant (Km) amounted to 3.8 µM and the Vmax was determined as 56%.
